Results taken from ChEMBL document CHEMBL1147981, “Small molecule activators of SIRT1 as therapeutics for the treatment of type 2 diabetes” (Nature, 2007).
Each block holds one compound with its values, some of them ahead of it. The source made the active and inactive calls. No cut-off for these calls is given here.

Columns and labels:
Mus musculus [1] = assay: Reduction of fasting blood glucose in DIO C57BL/6 mouse model at 5 mg/kg, po assessed as glucose level by glucose tolerance test; assay type: functional
Outline: (§1)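 Male C57BL/6 mice, started at nine weeks, fed 60%-fat diet until mean weight ~40 g; 6-10 per group; once-daily oral gavage in 2% HPMC + 0.2% DOSS. Fed glucose at 2, 4, 6, 8, 10 weeks; IPGTT after 5 weeks; ITT after 10 weeks. One-way ANOVA with Dunnett's test vs control, p<0.05.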

Mus musculus [2] = assay: Reduction of glucose levels in DIO C57BL/6 mouse model at 5 mg/kg, po during insulin tolerance test; assay type: functional, organism-based; design: dose 5 mg/kg; outline: as §1
[3] = target: T1, NAD-dependent protein deacetylase sirtuin-3, mitochondrial (Homo sapiens, UniProt Q9NTG7); assay: Activation of SIRT3 by mass spectrometry assay
T1 sequence (Q9NTG7 whole entry): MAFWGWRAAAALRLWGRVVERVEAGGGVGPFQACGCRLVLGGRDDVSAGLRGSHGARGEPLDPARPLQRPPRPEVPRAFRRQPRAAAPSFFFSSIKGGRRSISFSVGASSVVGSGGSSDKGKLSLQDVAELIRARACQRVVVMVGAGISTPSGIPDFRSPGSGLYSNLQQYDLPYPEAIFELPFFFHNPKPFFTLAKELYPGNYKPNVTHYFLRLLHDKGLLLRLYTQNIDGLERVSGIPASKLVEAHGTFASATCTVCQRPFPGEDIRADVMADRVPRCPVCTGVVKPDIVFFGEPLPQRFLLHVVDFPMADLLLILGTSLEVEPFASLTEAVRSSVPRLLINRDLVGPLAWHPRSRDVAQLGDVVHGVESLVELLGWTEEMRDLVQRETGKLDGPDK

[4] = target: T2, NAD-dependent protein deacetylase sirtuin-1 (Homo sapiens, UniProt Q96EB6); assay: (§2) Activation of human SIRT1 expressed in Escherichia coli BL21 by mass spectrometry assay
T2 sequence (Q96EB6 whole entry): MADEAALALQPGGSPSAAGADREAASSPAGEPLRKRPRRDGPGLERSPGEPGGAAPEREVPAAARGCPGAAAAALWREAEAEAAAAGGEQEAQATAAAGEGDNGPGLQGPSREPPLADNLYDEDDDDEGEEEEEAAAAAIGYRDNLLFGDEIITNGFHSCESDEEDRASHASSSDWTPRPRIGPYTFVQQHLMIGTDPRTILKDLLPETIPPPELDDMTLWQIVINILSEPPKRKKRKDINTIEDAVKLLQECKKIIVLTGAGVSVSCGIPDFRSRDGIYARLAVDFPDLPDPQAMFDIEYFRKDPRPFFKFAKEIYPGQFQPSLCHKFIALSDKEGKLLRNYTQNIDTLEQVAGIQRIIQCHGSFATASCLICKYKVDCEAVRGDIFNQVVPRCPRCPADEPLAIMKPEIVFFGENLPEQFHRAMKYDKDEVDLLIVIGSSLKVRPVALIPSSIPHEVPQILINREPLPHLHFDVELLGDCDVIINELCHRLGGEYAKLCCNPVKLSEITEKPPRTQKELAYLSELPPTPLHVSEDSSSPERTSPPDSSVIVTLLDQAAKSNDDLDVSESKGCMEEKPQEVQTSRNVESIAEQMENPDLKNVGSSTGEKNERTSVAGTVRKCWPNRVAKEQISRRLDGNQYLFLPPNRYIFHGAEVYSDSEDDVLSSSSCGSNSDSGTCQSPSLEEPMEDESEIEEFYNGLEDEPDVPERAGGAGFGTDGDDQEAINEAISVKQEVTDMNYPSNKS

[5] = target: T3, NAD-dependent protein deacetylase sirtuin-1 (Homo sapiens) (UniProt Q96EB6); assay: as §2
T3 sequence (whole entry): T2 sequence (Q96EB6 whole entry)

[6] = target: T3, NAD-dependent protein deacetylase sirtuin-1 (Homo sapiens); assay: Activation of human SIRT1 assessed as decrease in Km of enzyme for acetylated peptide substrate by mass spectrometry assay
[7] = target: T4, NAD-dependent protein deacetylase sirtuin-2 (Homo sapiens, UniProt Q8IXJ6); assay: Activation of SIRT2 by mass spectrometry assay
T4 sequence (Q8IXJ6 whole entry): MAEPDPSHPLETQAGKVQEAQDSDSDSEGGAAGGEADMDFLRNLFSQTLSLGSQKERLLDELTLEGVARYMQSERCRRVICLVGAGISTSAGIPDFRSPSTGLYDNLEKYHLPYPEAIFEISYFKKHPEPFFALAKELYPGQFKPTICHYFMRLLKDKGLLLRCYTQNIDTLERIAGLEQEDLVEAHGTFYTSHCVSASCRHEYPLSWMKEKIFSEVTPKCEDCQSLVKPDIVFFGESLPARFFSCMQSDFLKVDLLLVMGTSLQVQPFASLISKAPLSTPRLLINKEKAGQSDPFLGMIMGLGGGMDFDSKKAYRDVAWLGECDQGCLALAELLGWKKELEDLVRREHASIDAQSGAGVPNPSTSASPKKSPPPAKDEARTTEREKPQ

[8] = target: T3, NAD-dependent protein deacetylase sirtuin-1 (Homo sapiens); assay: Activation of SIRT1 in human U2OS cells assessed as decrease in deacetylation level at 10 uM; assay type: cell-based
Outline: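 U-2 OS cells seeded 1.5 × 10⁴/well; compounds in DMSO added after 24 h, then doxorubicin 1 μg/ml final to induce p53. Fixed, permeabilized, immunostained for Ac-Lys382-p53 and beta-tubulin, infrared scan; background-corrected acetyl signal normalized to tubulin, then to vehicle as % acetylated p53. Replicate plates co-treated with a SIRT1-specific inhibitor.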

[9] = target: T3, NAD-dependent protein deacetylase sirtuin-1 (Homo sapiens); assay: Activation of SIRT1 in human U2OS cells assessed as decrease in p53 deacetylation level at 100 uM; assay type: cell-based
Outline: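 U-2 OS cells plated at 1.5 X 10⁴ cells/well; compounds (DMSO) added after 24 h, then doxorubicin (1 μg/ml final) to induce p53. Replicate plates were co-treated with a SIRT1-specific inhibitor. Cells were fixed, permeabilized and immunostained for Ac-Lys382-p53 and beta-tubulin, with infrared scanning. Signals were background-corrected, normalized to tubulin, then to vehicle (% acetylated p53).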

[10] = target: T3, NAD-dependent protein deacetylase sirtuin-1 (Homo sapiens); assay: Activation of human SIRT1-F (230-664) construct by mass spectrometry assay relative to control
[11] = target: T3, NAD-dependent protein deacetylase sirtuin-1 (Homo sapiens); assay: Activation of human SIRT1-H (240-664) construct by mass spectrometry assay relative to control
[12] = target: T3, NAD-dependent protein deacetylase sirtuin-1 (Homo sapiens); assay: Activation of human SIRT1-A (156-664) construct by mass spectrometry assay relative to control
[13] = target: T3, NAD-dependent protein deacetylase sirtuin-1 (Homo sapiens); assay: Activation of human SIRT1-E (225-664) construct by mass spectrometry assay relative to control
Mus musculus [14] = organism: Mus musculus; assay: Reduction of insulin level in chow-fed C57BL/6 mouse; assay type: functional, organism-based
Mus musculus [15] = assay: Reduction of blood glucose level in diabetic Lep ob/ob mouse model at 1000 mg/kg, po after 3 weeks; assay type: functional, organism-based; design: dose 1000 mg/kg
Outline: (§3)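 ob/ob mice received at 6 weeks, kept on 60%-fat diet from at least one week before study; ~40-45 g; grouped by body weight and glucose; once-daily oral gavage in 2% HPMC + 0.2% DOSS. One-way ANOVA with Dunnett's test vs control, p<0.05.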

[16] = target: T3, NAD-dependent protein deacetylase sirtuin-1 (Homo sapiens); assay: Activation of human SIRT1-B (172-664) construct by mass spectrometry assay relative to control
[17] = target: T3, NAD-dependent protein deacetylase sirtuin-1 (Homo sapiens); assay: Activation of human SIRT1-D (219-664) construct by mass spectrometry assay relative to control
[18] = target: T3, NAD-dependent protein deacetylase sirtuin-1 (Homo sapiens); assay: Activation of human SIRT1-C construct by mass spectrometry assay relative to control
Mus musculus [19] = assay: Effect on body weight in diabetic Lep ob/ob mouse model at 1000 mg/kg, po; assay type: functional, organism-based; design: dose 1000 mg/kg; outline: as §3
[20] = target: T3, NAD-dependent protein deacetylase sirtuin-1 (Homo sapiens); assay: Activation of human SIRT1-G (235-664) construct by mass spectrometry assay relative to control
Mus musculus [21] = assay: Reduction of blood glucose level in DIO C57BL/6 mouse model at 500 mg/kg, po after 4 weeks; assay type: functional, organism-based; design: dose 500 mg/kg; outline: as §1

Compound: CN(CCOc1ccc(CC2SC(=O)NC2=O)cc1)c1ccccn1 (stereo not given) [ROSIGLITAZONE]
Activity (Mus musculus [1]): 496 mg/h/dL | Activity (Mus musculus [2]): Active

EC50 [3]: > 300 µM | EC50 [4]: 0.36 µM | Activity [5]: 296% | Activity [6]: Active | EC50 [7]: > 300 µM | Activity [8]: Active
Compound: O=C(Nc1ccccc1-c1cn2c(CN3CC[C@@H](O)C3)csc2n1)c1ccc2ccccc2c1

Activity [9]: Active | Activity [10]: 1.1 | Activity [11]: 1.2 | Activity [12]: 1.8 | Activity [13]: 1.3 | Activity [16]: 1.7 | Activity [17]: 1.3 | EC50 [3]: > 300 µM | Activity [18]: 1.9 | Activity [5]: 201% | Activity [20]: 1.2 | Activity [6]: Active | EC50 [7]: > 300 µM
Compound: Oc1ccc(/C=C/c2cc(O)cc(O)c2)cc1 [RESVERATROL]
Activity (Mus musculus [14]): Active | Activity (Mus musculus [15]): Active | Activity (Mus musculus [19]): inactive | Activity (Mus musculus [21]): Active
